Source: ChEMBL document CHEMBL4130494, “Crassiflorone derivatives that inhibit Trypanosoma brucei glyceraldehyde-3-phosphate dehydrogenase (TbGAPDH) and Trypanosoma cruzi trypanothione reductase (TcTR) and display trypanocidal activity” (Eur J Med Chem, 2017)
≈ marks a conversion by molar mass, not a printed value. Calls of active or inactive are those of the source. The rule behind the calls is not given here.

Tests used:
[1] = tested on: Trypanosoma brucei brucei; test: Growth inhibition of Trypanosoma brucei brucei Lister 427 bloodstream forms at 10 uM by SYBR Green based assay relative to control; assay type: functional; conditions: read-out: GI
Leishmania infantum = test: Growth inhibition of Leishmania infantum MHOM/BR/72/BH046 amastigotes infected in human THP1 cells at 10 uM after 48 hrs by Draq 5 staining based high-content automated imaging analysis relative to control; assay type: functional; conditions: MHOM/BR/72/BH046, THP-1, 48 h, read-out: GI
Outline: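 THP-1 cells differentiated 48 h with 50 ng/mL PMA, infected 24 h with 6-day-old promastigotes (50 per cell), then treated 48 h; 0.5% DMSO negative, 10 µM amphotericin B positive. Paraformaldehyde-fixed, Draq5-stained, imaged; infection ratio normalized to DMSO-treated infected and non-infected controls.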

CYP1A2 = target: T1, CYP1A2 (Homo sapiens, UniProt P05177); test: Inhibition of human CYP1A2 at 10 uM by P450-Glo assay relative to control; assay type: ADME
T1 sequence (P05177 whole entry): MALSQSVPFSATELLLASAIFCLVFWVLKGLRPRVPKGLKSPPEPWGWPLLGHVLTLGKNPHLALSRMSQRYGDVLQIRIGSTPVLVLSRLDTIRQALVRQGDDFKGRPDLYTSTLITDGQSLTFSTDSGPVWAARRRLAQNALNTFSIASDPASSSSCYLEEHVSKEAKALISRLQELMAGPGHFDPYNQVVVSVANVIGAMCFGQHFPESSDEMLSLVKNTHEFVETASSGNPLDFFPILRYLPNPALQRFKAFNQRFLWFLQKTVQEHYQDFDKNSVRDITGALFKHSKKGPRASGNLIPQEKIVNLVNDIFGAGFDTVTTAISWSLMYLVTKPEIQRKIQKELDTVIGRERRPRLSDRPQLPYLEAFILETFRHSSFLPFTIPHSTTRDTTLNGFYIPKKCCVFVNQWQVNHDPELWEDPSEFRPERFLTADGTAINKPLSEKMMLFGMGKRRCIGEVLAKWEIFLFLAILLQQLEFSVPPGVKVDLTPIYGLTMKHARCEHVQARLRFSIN
Outline: (§1)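 P450-Glo luminescent platform: CYP action on each substrate generates light; decreased light taken as inhibition.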

Trypanosoma brucei = test: Inhibition of Trypanosoma brucei glyceraldehyde-3-phosphate dehydrogenase at 10 uM using GAP as substrate in presence of NAD+ by spectrophotometric method relative to control
Outline: (§2)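 Recombinant TbGAPDH (200–300 μg protein) in 10 mM triethanolamine, 1.7 mM NaHCO3, 100 mM KCl, 5 mM MgSO4, 1 mM EDTA, pH 7.6, 25 °C, with 400 μM NAD+, 500 μM KH2PO4, 300 μM GAP; NAD+ reduction followed at 340 nm; inhibitors from DMSO stocks; triplicate; reported as percentage activity.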

[2] = Solubility in pH 7.4 Hanks simulated body fluid after overnight incubation by nephelometry; assay type: physicochemical
[3] = target: T2, Pteridine reductase, putative (Trypanosoma brucei) (UniProt Q581W1); test: Inhibition of Trypanosoma brucei pteridine reductase 1 assessed as reduction in conversion of dihydrobiopterin to tetrahydrobiopterin at 20 uM up to 50 mins in presence of NADPH by cytochrome c reduction coupled photometric assay relative to control
T2 sequence (whole entry): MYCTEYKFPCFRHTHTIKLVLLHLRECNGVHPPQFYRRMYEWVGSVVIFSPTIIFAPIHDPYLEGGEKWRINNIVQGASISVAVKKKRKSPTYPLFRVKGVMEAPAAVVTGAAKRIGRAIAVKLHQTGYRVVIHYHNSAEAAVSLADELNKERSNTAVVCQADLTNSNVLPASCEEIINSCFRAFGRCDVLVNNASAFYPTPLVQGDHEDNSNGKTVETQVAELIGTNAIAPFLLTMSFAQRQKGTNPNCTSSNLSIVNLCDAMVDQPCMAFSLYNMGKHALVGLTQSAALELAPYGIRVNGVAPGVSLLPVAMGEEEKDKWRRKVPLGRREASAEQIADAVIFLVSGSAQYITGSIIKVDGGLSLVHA

CYP2C9 = CYP2C9 (Homo sapiens, UniProt P11712); test: Inhibition of human CYP2C9 at 10 uM by P450-Glo assay relative to control; assay type: ADME; outline: as §1
CYP2C9, sequence (P11712 whole entry): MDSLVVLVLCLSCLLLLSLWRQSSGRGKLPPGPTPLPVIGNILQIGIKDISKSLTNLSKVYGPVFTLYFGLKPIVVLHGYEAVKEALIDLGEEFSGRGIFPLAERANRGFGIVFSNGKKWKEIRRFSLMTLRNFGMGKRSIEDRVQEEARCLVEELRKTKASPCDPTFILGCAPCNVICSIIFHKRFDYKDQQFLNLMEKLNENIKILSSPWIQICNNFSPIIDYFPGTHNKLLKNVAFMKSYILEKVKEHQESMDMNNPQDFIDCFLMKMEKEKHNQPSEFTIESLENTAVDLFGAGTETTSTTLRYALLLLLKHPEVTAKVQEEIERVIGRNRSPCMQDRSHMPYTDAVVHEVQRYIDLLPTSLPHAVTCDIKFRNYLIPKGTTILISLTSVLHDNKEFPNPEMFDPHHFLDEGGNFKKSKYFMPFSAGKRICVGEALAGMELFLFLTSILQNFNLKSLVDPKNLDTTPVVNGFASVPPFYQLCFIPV

CYP3A4 = CYP3A4 (Homo sapiens, UniProt P08684); test: Inhibition of human CYP3A4 at 10 uM by P450-Glo assay relative to control; assay type: ADME; outline: as §1
CYP3A4, sequence (P08684 whole entry): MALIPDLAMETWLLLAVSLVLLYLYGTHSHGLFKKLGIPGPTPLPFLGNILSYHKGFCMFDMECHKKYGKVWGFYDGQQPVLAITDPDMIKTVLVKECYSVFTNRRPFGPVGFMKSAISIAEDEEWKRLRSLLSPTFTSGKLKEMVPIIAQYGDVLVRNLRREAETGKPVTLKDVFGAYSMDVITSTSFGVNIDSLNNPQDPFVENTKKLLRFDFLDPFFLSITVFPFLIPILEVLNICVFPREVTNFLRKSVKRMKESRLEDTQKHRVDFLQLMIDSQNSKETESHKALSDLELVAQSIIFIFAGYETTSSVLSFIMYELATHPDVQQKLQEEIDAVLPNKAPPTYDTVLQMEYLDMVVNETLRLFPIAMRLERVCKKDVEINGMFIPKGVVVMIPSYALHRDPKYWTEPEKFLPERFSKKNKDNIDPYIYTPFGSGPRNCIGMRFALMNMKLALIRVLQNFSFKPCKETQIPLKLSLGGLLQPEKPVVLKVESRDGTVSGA

Trypanosoma cruzi = test: Growth inhibition of Trypanosoma cruzi Y trypamastigotes infected in human U2OS cells at 10 uM after 72 hrs by Draq 5 staining based high-content automated imaging analysis relative to control; assay type: functional; conditions: read-out: GI
Outline: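 U2OS cells (3,000/well) co-seeded with Y strain trypomastigotes at 5:1 right after compound addition; 72 h at 37 °C, 5% CO2. Fixed, stained, imaged and normalized as for the Leishmania assay; host toxicity from cell ratio against negative-control wells.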

CYP2D6 = CYP2D6 (Homo sapiens, UniProt P10635); test: Inhibition of human CYP2D6 at 10 uM by P450-Glo assay relative to control; assay type: ADME; outline: as §1
CYP2D6, sequence (P10635 whole entry): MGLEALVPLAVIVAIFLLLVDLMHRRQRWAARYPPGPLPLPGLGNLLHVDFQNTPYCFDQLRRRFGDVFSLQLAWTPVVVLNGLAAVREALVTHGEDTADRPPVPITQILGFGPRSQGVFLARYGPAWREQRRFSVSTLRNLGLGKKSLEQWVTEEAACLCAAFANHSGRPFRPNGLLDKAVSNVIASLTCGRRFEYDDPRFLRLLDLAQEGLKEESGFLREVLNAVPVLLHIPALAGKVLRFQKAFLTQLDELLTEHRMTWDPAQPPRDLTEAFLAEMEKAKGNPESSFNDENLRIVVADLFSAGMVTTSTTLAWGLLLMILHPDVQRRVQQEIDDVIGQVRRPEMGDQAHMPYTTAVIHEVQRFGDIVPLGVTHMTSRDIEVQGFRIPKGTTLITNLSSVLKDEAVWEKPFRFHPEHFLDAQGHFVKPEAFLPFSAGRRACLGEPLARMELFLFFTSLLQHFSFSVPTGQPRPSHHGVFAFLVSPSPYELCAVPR

[4] = Solubility in PBS after overnight incubation by nephelometry; assay type: physicochemical
[5] = target: Trypanothione reductase (Trypanosoma cruzi) (UniProt P28593); test: Inhibition of Trypanosoma cruzi trypanothione reductase assessed as reduction in NADPH consumption at 10 uM using 40 uM trypanothione disulfide as substrate by spectrophotometric method
Trypanothione reductase (Trypanosoma cruzi), sequence (P28593 whole entry, looked up): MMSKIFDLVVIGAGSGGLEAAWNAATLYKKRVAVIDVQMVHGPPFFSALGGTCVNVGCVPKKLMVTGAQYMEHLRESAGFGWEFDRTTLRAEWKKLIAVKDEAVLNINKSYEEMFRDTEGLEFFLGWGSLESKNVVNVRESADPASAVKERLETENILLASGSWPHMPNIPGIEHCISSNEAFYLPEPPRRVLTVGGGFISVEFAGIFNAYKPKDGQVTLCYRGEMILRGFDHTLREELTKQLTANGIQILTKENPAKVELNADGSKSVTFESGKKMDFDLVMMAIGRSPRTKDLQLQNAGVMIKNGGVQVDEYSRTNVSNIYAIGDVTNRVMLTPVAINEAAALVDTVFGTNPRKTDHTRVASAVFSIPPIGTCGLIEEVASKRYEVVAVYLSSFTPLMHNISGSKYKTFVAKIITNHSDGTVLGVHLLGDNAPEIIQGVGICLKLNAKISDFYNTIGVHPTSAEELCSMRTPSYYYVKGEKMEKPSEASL
Outline: (§3)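 Recombinant TcTR (5–10 mU) at 25 °C in 40 mM HEPES, 1 mM EDTA, pH 7.5, 100 μM NADPH, 5% DMSO; started with trypanothione disulfide; NADPH consumption read at 340 nm; percentage inhibition calculated.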

786-0 = test: Cytotoxicity against human 786-O cells assessed as mitochondrial viability at 10 uM by CMXRos staining based high-content imaging analysis relative to control; assay type: cell-based; conditions: 786-0, 10 µM
Outline: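 786-O cells kept in RPMI-1640 with 2 mM glutamine, 10% FCS, streptomycin and penicillin G; mitochondria of live cells stained with MitoTracker Red CMXRos and imaged by high-content imaging.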

CYP2C19 = CYP2C19 (Homo sapiens, UniProt P33261); test: Inhibition of human CYP2C19 at 10 uM by P450-Glo assay relative to control; assay type: ADME; outline: as §1
CYP2C19, sequence (P33261 whole entry): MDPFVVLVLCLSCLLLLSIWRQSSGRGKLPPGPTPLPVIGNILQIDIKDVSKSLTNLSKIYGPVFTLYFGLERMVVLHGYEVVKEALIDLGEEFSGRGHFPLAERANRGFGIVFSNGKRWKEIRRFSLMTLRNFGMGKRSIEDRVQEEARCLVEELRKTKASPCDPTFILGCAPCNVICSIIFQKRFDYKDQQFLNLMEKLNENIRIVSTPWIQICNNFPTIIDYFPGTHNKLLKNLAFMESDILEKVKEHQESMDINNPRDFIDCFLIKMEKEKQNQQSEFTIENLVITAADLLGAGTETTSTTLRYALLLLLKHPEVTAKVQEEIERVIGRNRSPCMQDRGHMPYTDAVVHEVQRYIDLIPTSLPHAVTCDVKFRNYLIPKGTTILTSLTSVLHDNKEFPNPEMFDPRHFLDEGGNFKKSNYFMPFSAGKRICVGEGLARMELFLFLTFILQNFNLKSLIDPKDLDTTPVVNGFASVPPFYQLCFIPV

hERG (KCNH2) = hERG (KCNH2) (Homo sapiens, UniProt Q12809); test: Inhibition of Tracer Red binding to human ERG expressed in membranes at 10 uM by fluorescence polarization assay relative to control; conditions: membranes expressing human ERG, probe Tracer Red
hERG (KCNH2), sequence (Q12809 whole entry): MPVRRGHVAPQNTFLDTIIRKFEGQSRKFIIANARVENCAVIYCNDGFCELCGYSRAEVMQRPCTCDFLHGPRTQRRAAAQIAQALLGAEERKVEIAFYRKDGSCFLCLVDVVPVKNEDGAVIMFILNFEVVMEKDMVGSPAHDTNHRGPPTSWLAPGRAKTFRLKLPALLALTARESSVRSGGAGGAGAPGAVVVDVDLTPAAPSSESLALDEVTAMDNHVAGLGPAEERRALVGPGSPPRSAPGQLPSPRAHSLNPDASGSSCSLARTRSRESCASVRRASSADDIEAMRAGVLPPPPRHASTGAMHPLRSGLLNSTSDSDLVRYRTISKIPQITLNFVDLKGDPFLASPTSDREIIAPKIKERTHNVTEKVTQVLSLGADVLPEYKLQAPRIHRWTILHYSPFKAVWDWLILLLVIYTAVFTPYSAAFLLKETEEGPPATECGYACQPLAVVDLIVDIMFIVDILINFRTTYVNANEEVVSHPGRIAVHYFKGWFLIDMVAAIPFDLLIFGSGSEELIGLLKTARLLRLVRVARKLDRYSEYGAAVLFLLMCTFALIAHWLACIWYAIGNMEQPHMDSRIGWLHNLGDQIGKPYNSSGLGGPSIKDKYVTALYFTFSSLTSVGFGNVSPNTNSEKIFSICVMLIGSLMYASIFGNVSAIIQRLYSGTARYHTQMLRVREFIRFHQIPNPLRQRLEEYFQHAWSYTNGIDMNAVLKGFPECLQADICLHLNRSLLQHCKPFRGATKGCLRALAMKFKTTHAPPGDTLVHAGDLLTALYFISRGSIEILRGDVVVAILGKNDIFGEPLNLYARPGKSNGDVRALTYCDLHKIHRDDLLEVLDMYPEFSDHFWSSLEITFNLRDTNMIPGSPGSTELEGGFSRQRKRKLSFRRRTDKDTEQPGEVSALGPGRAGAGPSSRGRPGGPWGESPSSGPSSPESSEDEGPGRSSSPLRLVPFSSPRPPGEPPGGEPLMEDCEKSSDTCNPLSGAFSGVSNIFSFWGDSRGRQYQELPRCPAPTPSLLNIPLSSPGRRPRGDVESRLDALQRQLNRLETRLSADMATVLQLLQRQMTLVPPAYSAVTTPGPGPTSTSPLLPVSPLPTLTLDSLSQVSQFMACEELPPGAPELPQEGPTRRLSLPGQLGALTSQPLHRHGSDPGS
Outline: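 Fluorescence polarization displacement of a high-affinity red fluorescent tracer from hERG channel–containing membrane fraction.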

[6] = target: Trypanothione reductase (Trypanosoma cruzi) (UniProt P28593); test: Inhibition of Trypanosoma cruzi trypanothione reductase assessed as reduction in NADPH consumption at 10 uM using 100 uM trypanothione disulfide as substrate by spectrophotometric method; outline: as §3
[7] = target: T3, Pteridine reductase 1 (Leishmania major) (UniProt Q01782); test: Inhibition of Leishmania major pteridine reductase 1 assessed as reduction in conversion of dihydrobiopterin to tetrahydrobiopterin at 20 uM up to 50 mins in presence of NADPH by cytochrome c reduction coupled photometric assay relative to control
T3 sequence (whole entry): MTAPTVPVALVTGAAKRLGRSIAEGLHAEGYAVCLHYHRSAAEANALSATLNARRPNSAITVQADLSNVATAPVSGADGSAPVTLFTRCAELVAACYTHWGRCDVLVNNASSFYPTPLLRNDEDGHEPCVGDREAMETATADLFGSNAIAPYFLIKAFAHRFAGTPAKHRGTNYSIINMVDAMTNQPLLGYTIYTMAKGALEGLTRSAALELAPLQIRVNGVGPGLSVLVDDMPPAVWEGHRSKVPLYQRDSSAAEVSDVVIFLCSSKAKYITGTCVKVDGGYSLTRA

Trypanothione reductase [8] = target: T4, Trypanothione reductase (Trypanosoma cruzi, UniProt P28593); test: Mixed-type inhibition of Trypanosoma cruzi trypanothione reductase assessed as reduction in NADPH consumption using varying levels of trypanothione disulfide as substrate by Lineweaver-Burk plot analysis
T4 sequence (P28593 whole entry): as the sequence (P28593 whole entry, looked up) above
Outline: (§4)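 Same TcTR assay with two fixed inhibitor concentrations and TS2 at 20, 40, 60, 100, 200 μM; inhibition type from Lineweaver–Burk plots; Ki by nonlinear least-squares fit of direct plot; inhibitor assays at least duplicate.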

[9] = Cytotoxicity against human A549 cells assessed as cell growth at 10 uM by CellTiter-Glo assay relative to control; assay type: cell-based; conditions: read-out: Activity
Outline: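 A549 cells; cellular ATP measured by CellTiter-Glo luminescence as a proxy for cell number; paclitaxel 10 μM as positive control.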

[10] = target: T2, Pteridine reductase, putative (Trypanosoma brucei); test: Inhibition of Trypanosoma brucei pteridine reductase 1 assessed as reduction in conversion of dihydrobiopterin to tetrahydrobiopterin at 10 uM up to 50 mins in presence of NADPH by cytochrome c reduction coupled photometric assay relative to control
[11] = target: T3, Pteridine reductase 1 (Leishmania major); test: Inhibition of Leishmania major pteridine reductase 1 assessed as reduction in conversion of dihydrobiopterin to tetrahydrobiopterin at 10 uM up to 50 mins in presence of NADPH by cytochrome c reduction coupled photometric assay relative to control
Trypanothione reductase [12] = target: T4, Trypanothione reductase; test: Non-competitive inhibition of Trypanosoma cruzi trypanothione reductase assessed as reduction in NADPH consumption using varying levels of trypanothione disulfide as substrate by Lineweaver-Burk plot analysis; outline: as §4
[13] = target: Trypanothione reductase (Trypanosoma cruzi) (UniProt P28593); test: Inhibition of Trypanosoma cruzi trypanothione reductase assessed as reduction in NADPH consumption at 20 uM using 40 uM trypanothione disulfide as substrate by spectrophotometric method relative to control; outline: as §3
[14] = target: Trypanothione reductase (Trypanosoma cruzi) (UniProt P28593); test: Inhibition of Trypanosoma cruzi trypanothione reductase assessed as reduction in NADPH consumption at 20 uM using 100 uM trypanothione disulfide as substrate by spectrophotometric method relative to control; outline: as §3
[15] = target: T2, Pteridine reductase, putative (Trypanosoma brucei); test: Inhibition of Trypanosoma brucei pteridine reductase 1 assessed as reduction in conversion of dihydrobiopterin to tetrahydrobiopterin at 50 uM up to 50 mins in presence of NADPH by cytochrome c reduction coupled photometric assay relative to control
[16] = target: Trypanothione reductase (Trypanosoma cruzi) (UniProt P28593); test: Inhibition of Trypanosoma cruzi trypanothione reductase assessed as reduction in NADPH consumption at 100 uM using 40 uM trypanothione disulfide as substrate by spectrophotometric method relative to control; outline: as §3
[17] = target: Trypanothione reductase (Trypanosoma cruzi) (UniProt P28593); test: Inhibition of Trypanosoma cruzi trypanothione reductase assessed as reduction in NADPH consumption at 100 uM using 100 uM trypanothione disulfide as substrate by spectrophotometric method relative to control; outline: as §3
[18] = target: T3, Pteridine reductase 1 (Leishmania major); test: Inhibition of Leishmania major pteridine reductase 1 assessed as reduction in conversion of dihydrobiopterin to tetrahydrobiopterin at 50 uM up to 50 mins in presence of NADPH by cytochrome c reduction coupled photometric assay relative to control
[19] = tested on: Trypanosoma brucei brucei; test: Growth inhibition of Trypanosoma brucei brucei Lister 427 bloodstream forms at 50 uM by SYBR Green based assay relative to control; assay type: functional; conditions: read-out: GI
[20] = Inhibition of Trypanosoma brucei glyceraldehyde-3-phosphate dehydrogenase using GAP as substrate in presence of NAD+ by spectrophotometric method; outline: as §2
[21] = Inhibition of Trypanosoma brucei glyceraldehyde-3-phosphate dehydrogenase
Trypanothione reductase [22] = target: T4, Trypanothione reductase; test: Inhibition of Trypanosoma cruzi trypanothione reductase

SMILES	inhibition at 10 µM (CYP1A2) [%]	inhibition (Trypanosoma brucei) [%]	solubility kinetic [2] [µM]	inhibition at 10 µM (CYP2C9) [%]	inhibition at 10 µM (CYP3A4) [%]	inhibition at 10 µM (CYP2D6) [%]	solubility kinetic [4] [µM]	Activity (786-0) [%]	inhibition at 10 µM (CYP2C19) [%]	inhibition at 10 µM (hERG (KCNH2)) [%]	viability at 10 µM [9] [%]	also measured
O=C1c2oc3c(c2C(=O)c2cccc(O)c21)c(=O)oc1ccccc13	57.3	64	70 (≈ 23.3 µg/mL)	61.5	40.8	102	14 (≈ 4.65 µg/mL)	82.16	107	67.1	138	inhibition of growth at 10 µM [1]: < 20%; inhibition of growth at 10 µM (Leishmania infantum): < 20%; inhibition [3]: 0.94%; inhibition of growth at 10 µM (Trypanosoma cruzi): < 20%; inhibition [5]: 65%; inhibition [6]: 37.8%; inhibition [7]: 28.1%; Ki (Trypanothione reductase [8]): 5.6 µM
COc1cccc2c1C(=O)c1oc3c(c1C2=O)c(=O)oc1ccccc13	99.2	–	35 (≈ 12.1 µg/mL)	89.3	38.5	108	70 (≈ 24.2 µg/mL)	89.95	55.5	42.7	166	inhibition [10]: -5.69%; inhibition [11]: -3.51%; Ki (Trypanothione reductase [12]): 22.4 µM; inhibition [13]: 42.6%; inhibition [14]: 41.1%
Nc1ccc2oc(=O)c3c4c(oc3c2c1)C(=O)c1c(O)cccc1C4=O	37.8	75	35 (≈ 12.2 µg/mL)	85.9	46.8	71.5	14 (≈ 4.86 µg/mL)	97.94	63.6	-7.99	157	inhibition [15]: 5.82%; inhibition [16]: inactive; inhibition [17]: inactive; inhibition [18]: 6.19%; inhibition of growth at 50 µM [19]: 77%; IC50 [20]: 2100 nM
CN(C)CCOc1cc2ccc(OC3=CC(=O)c4cc5ccccc5cc4C3=O)cc2oc1=O	–	–	–	–	–	–	–	–	–	–	–	IC50 [21]: 5.4 µM; Ki (Trypanothione reductase [22]): 2300 nM
